Measurements gathered from unrelated publications.
Target: Casein kinase II subunit alpha' (CSNK2A2, Homo sapiens, UniProt P19784)

SMILES	test	conditions	endpoint	value
O=c1[nH]c2ccccc2n1C1CCN(Cc2ccc(-c3[nH]c4cc5ncnc5cc4nc3-c3ccccc3)cc2)CC1	cell-free assay	0.5 µM	remaining signal	101%
COc1ncccc1-c1cnn2ccc(N3CCN(C(=O)OC(C)C)CC3)nc12	binding, competition with immobilised ligand	1 µM	remaining binding	62%
Cn1cncc1[C@@](O)(COc1ccc(C#N)cc1-c1ccc(OC(F)(F)F)cc1)c1ccc(C#N)cc1	cell-free assay, competition with immobilised ligand	1 µM	remaining binding	100%
Nc1ncc(-c2nc(N3CCOCC3)nc(N3CCOCC3)n2)c(C(F)F)n1	binding, competition with immobilised ligand	10 µM	remaining binding	69%
C#Cc1n[nH]c2c(-c3cn([C@@H](C)c4ccccc4)c(=O)[nH]c3=O)cc(F)cc12	enzyme activity, inhibitor	0.1 µM	inhibition	1.5%
Cn1cc(-c2cc(F)cc(N3CCn4c(cc5c4CCCC5)C3=O)c2CO)cc(Nc2ccc(N3CCN(C4COC4)CC3)cn2)c1=O	enzyme activity, inhibitor	0.1 µM	inhibition	1%
CN[C@@H]1C[C@H]2O[C@@](C)([C@@H]1OC)n1c3ccccc3c3c4c(c5c6ccccc6n2c5c31)C(=O)NC4	enzyme activity, inhibitor	0.5 µM	activity vs control	66.6%
Cc1nn(C)cc1-c1nc2c(N3CCN(Cc4ccc(Cl)cc4)CC3)c(Cl)cnc2[nH]1	binding, competition with immobilised ligand	1 µM	remaining binding	67%
C#Cc1n[nH]c2c(-c3cn([C@@H](C)c4ccccn4)c(=O)[nH]c3=O)cc(F)cc12	enzyme activity, inhibitor	0.1 µM	inhibition	3.3%
Cn1cc(-c2cccc(N3CCc4c(sc5c4CC(C)(C)C5)C3=O)c2CO)cc(Nc2ccncn2)c1=O	enzyme activity, inhibitor	1 µM	inhibition	4%
